Tests used:
[1] = tested on: liver cytochrome P450, CYP1A1/2; conditions: non-clinical studies; cited from earlier work
[2] = tested on: Japanese patients with solid tumors; assay: Phase I safety: drug-related adverse events, DLT, MTD, recommended dose; type: in vivo, human; conditions: for Recommended dosage: after-meal conditions
In short: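 Dose escalation used three-patient cohorts, alternating b.i.d. and t.i.d., starting at 200 mg/m2 b.i.d. Oral dosing was by body surface area for 28 days continuously. b.i.d. doses were taken within 1 h after meals, about 12 h apart; t.i.d. doses about 6 or 12 h apart. Patients were assessed at least weekly and graded by NCI-CTC v2.0. DLT: grade ≥3 non-haematological or grade ≥4 haematological drug-related event. MTD: DLT in 2/3 or 3/6 patients.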

PAI-1 = assay: Angiogenesis-related factor: PAI-1; type: in vivo, human
In short: (§1)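 Plasma and urine were collected from patients before treatment and after day 8 and day 28 of oral test compound dosing, and analysed at a central commercial laboratory. ELISA kits were used for human VEGF (plasma and urine), ELAM-1, VCAM-1 and soluble t-PA. Soluble PAI-1 was measured by latex photometric immunoassay. Values are reported as median (range) per time point.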

t-PA = assay: Angiogenesis-related factor: t-PA; type: in vivo, human
In short: as §1

[3] = b.i.d. 200 mg/m^2 × 2, n = 3, G1
[4] = b.i.d. 200 mg/m^2 × 2, n = 3, G2
[5] = b.i.d. 400 mg/m^2 × 2, n = 6, G1
[6] = b.i.d. 400 mg/m^2 × 2, n = 6, G2
[7] = b.i.d. 400 mg/m^2 × 2, n = 6, G3
[8] = b.i.d. 500 mg/m^2 × 2, n = 3, G1
[9] = b.i.d. 500 mg/m^2 × 2, n = 3, G2
[10] = t.i.d. 200 mg/m^2 × 3, n = 6, G1
[11] = t.i.d. 200 mg/m^2 × 3, n = 6, G2
[12] = t.i.d. 400 mg/m^2 × 3, n = 6, G1
[13] = t.i.d. 400 mg/m^2 × 3, n = 6, G2
[14] = t.i.d. 400 mg/m^2 × 3, n = 6, G4

Cc1[nH]c(/C=C2\C(=O)Nc3ccccc32)c(C)c1CCC(=O)O [TSU-68, (Z)-5-[(1,2-dihydro-2-oxo-3H-indol-3-ylidene)methyl]-2,4-dimethyl-1H-pyrrole-3-propanoic acid]
9 (37.5) no. (%): Nauseous, Total no. (%) ([2]; all dose levels, n = 24)
18 (75.0) no. (%): Malaise, Total no. (%) ([2]; all dose levels, n = 24)
3: Number of patients with drug-related Discoloration urine/stool [2, 3] | No. maximum grade (patients, drug-related adverse events) [2, 4] | Number of patients with drug-related Discoloration urine/stool [2, 8] | Number of patients with drug-related Malaise [2, 8] | Number of patients with drug-related Nauseous [2, 8] | No. maximum grade (patients, drug-related adverse events) [2, 9] | Number of patients with drug-related Vomiting [2, 10] | Number of patients with drug-related Blood albumin decreased [2, 12] | Number of patients with drug-related Diarrhea [2, 12] | Number of patients with drug-related Face edema [2, 12] | Number of patients with drug-related Malaise [2, 12]
7 (29.2) no. (%): Headache, Total no. (%) ([2]; all dose levels, n = 24)
20 (83.3) no. (%): Blood albumin decreased, Total no. (%) ([2]; all dose levels, n = 24)
6 (25.0) no. (%): Face edema, Total no. (%) ([2]; all dose levels, n = 24) | γ-glutamyltransferase increased, Total no. (%) ([2]; all dose levels, n = 24)
induction: Effect on liver cytochrome P450, CYP1A1/2 involved in its own metabolism [1]
2 patients: Patients experiencing DLTs ([2]; 400 mg/m^2 b.i.d. dose level, three plus three patients, grade 3 dyspnea, hypoxemia, pleural effusion and anorexia, and unacceptable grade 2 anorexia)
1: Number of patients with drug-related Alkaline phosphatase increased [2, 3] | Number of patients with drug-related Blood albumin decreased [2, 3] | Number of patients with drug-related Diarrhea [2, 3] | Number of patients with drug-related Malaise [2, 3] | Number of patients with drug-related Serum total protein decreased [2, 3] | Number of patients with drug-related Blood albumin decreased [2, 4] | Number of patients with drug-related Diarrhea [2, 4] | Number of patients with drug-related Malaise [2, 4] | Number of patients with drug-related Nauseous [2, 4] | Number of patients with drug-related Vomiting [2, 4] | Number of patients with drug-related Abdominal pain [2, 5] | Number of patients with drug-related Abdominal pain upper [2, 5] | Number of patients with drug-related Back pain [2, 5] | Number of patients with drug-related Headache [2, 5] | Number of patients with drug-related Pleural effusion [2, 5] | Number of patients with drug-related γ-glutamyltransferase increased [2, 5] | Number of patients with drug-related Anorexia [2, 6] | Number of patients with drug-related Back pain [2, 6] | Number of patients with drug-related Nauseous [2, 6] | Number of patients with drug-related Serum total protein decreased [2, 6] | No. maximum grade (patients, drug-related adverse events) [2, 7] | Number of patients with drug-related Anorexia [2, 7] | Number of patients with drug-related Dyspnea [2, 7] | Number of patients with drug-related Hypoxia [2, 7] | Number of patients with drug-related Pleural effusion [2, 7] | Number of patients with drug-related Abdominal pain upper [2, 8] | Number of patients with drug-related Alkaline phosphatase increased [2, 8] | Number of patients with drug-related Blood albumin decreased [2, 8] | Number of patients with drug-related Diarrhea [2, 8] | Number of patients with drug-related Face edema [2, 8] | Number of patients with drug-related Headache [2, 8] | Number of patients with drug-related Pleural effusion [2, 8] | Number of patients with drug-related Serum total protein decreased [2, 8] | Number of patients with drug-related Abdominal pain upper [2, 9] | Number of patients with drug-related Headache [2, 9] | Number of patients with drug-related Serum total protein decreased [2, 9] | No. maximum grade (patients, drug-related adverse events) [2, 10] | Number of patients with drug-related Abdominal pain [2, 10] | Number of patients with drug-related Nauseous [2, 10] | Number of patients with drug-related Pleural effusion [2, 10] | Number of patients with drug-related Serum total protein decreased [2, 10] | Number of patients with drug-related γ-glutamyltransferase increased [2, 10] | Number of patients with drug-related Back pain [2, 11] | Number of patients with drug-related Blood albumin decreased [2, 11] | Number of patients with drug-related Diarrhea [2, 11] | Number of patients with drug-related Abdominal pain [2, 12] | Number of patients with drug-related Anorexia [2, 12] | Number of patients with drug-related Nauseous [2, 12] | Number of patients with drug-related Pleural effusion [2, 12] | Number of patients with drug-related Serum total protein decreased [2, 12] | Number of patients with drug-related Alkaline phosphatase increased [2, 13] | Number of patients with drug-related Anorexia [2, 13] | Number of patients with drug-related Diarrhea [2, 13] | No. maximum grade (patients, drug-related adverse events) [2, 14] | Number of patients with drug-related Pericardial effusion [2, 14]
400 mg/body: Recommended dose suggested by the Independent Data Monitoring Committee ([2]; b.i.d. after meals)
8 (33.3) no. (%): Vomiting, Total no. (%) ([2]; all dose levels, n = 24)
13 (54.2) no. (%): Alkaline phosphatase increased, Total no. (%) ([2]; all dose levels, n = 24)
28 ng/mL: PAI-1, median (PAI-1; day 8, 23 patients)
G4 (DLT): Toxicity ≥ G3-4 ([2]; Pt 19, NSCLC, t.i.d. 400 mg/m^2 (2,400 mg/day))
not found: Dose-limiting toxicity (DLT) ([2]; 500 mg/m^2 b.i.d. dose level)
24 (100) no. (%): Discoloration urine/stool, Total no. (%) ([2]; all dose levels, n = 24)
12 (50.0) no. (%): Anorexia, Total no. (%) ([2]; all dose levels, n = 24)
7.2 ng/mL: t-PA, median (t-PA; day 8, 23 patients)
31 ng/mL: PAI-1, median (PAI-1; day 28, 22 patients)
11 to 120 ng/mL: PAI-1, range (PAI-1; day 28, 22 patients)
not reached: MTD (maximum tolerated dose) ([2]; t.i.d. after meals, up to 400 mg/m^2)
6: Number of patients with drug-related Alkaline phosphatase increased [2, 5] | Number of patients with drug-related Discoloration urine/stool [2, 5] | Number of patients with drug-related Discoloration urine/stool [2, 10] | Number of patients with drug-related Malaise [2, 10] | Number of patients with drug-related Discoloration urine/stool [2, 12]
3.3 to 14.3 ng/mL: t-PA, range (t-PA; day 8, 23 patients)
2.9 to 13.5 ng/mL: t-PA, range (t-PA; day 28, 22 patients)
17 (70.8) no. (%): Diarrhea, Total no. (%) ([2]; all dose levels, n = 24)
4: Number of patients with drug-related Malaise [2, 5] | Number of patients with drug-related Diarrhea [2, 10]
5: Number of patients with drug-related Diarrhea [2, 5] | No. maximum grade (patients, drug-related adverse events) [2, 6] | Number of patients with drug-related Blood albumin decreased [2, 10] | No. maximum grade (patients, drug-related adverse events) [2, 11] | No. maximum grade (patients, drug-related adverse events) [2, 13]
11 (45.8) no. (%): Abdominal pain, Total no. (%) ([2]; all dose levels, n = 24)
G3 (DLT): Toxicity ≥ G3-4 ([2]; Pt 4, SCLC, b.i.d. 400 mg/m^2 (1,200 mg/day))
11 to 92 ng/mL: PAI-1, range (PAI-1; day 8, 23 patients)
– (DLT): Toxicity ≥ G3-4 ([2]; Pt 5, NSCLC, b.i.d. 400 mg/m^2 (1,200 mg/day))
1 (4.2) no. (%): Dyspnea, Total no. (%) ([2]; all dose levels, n = 24) | Hypoxia, Total no. (%) ([2]; all dose levels, n = 24) | Pericardial effusion, Total no. (%) ([2]; all dose levels, n = 24)
6.8 ng/mL: t-PA, median (t-PA; day 28, 22 patients)
5 (20.8) no. (%): Abdominal pain upper, Total no. (%) ([2]; all dose levels, n = 24) | Back pain, Total no. (%) ([2]; all dose levels, n = 24) | Pleural effusion, Total no. (%) ([2]; all dose levels, n = 24)
0: No. maximum grade (patients, drug-related adverse events) [2, 3] | No. maximum grade (patients, drug-related adverse events) ([2]; b.i.d. 200 mg/m^2 × 2, n = 3, G3) | No. maximum grade (patients, drug-related adverse events) ([2]; b.i.d. 200 mg/m^2 × 2, n = 3, G4) | No. maximum grade (patients, drug-related adverse events) [2, 5] | No. maximum grade (patients, drug-related adverse events) ([2]; b.i.d. 400 mg/m^2 × 2, n = 6, G4) | No. maximum grade (patients, drug-related adverse events) [2, 8] | No. maximum grade (patients, drug-related adverse events) ([2]; b.i.d. 500 mg/m^2 × 2, n = 3, G3) | No. maximum grade (patients, drug-related adverse events) ([2]; b.i.d. 500 mg/m^2 × 2, n = 3, G4) | No. maximum grade (patients, drug-related adverse events) ([2]; t.i.d. 200 mg/m^2 × 3, n = 6, G3) | No. maximum grade (patients, drug-related adverse events) ([2]; t.i.d. 200 mg/m^2 × 3, n = 6, G4) | No. maximum grade (patients, drug-related adverse events) [2, 12] | No. maximum grade (patients, drug-related adverse events) ([2]; t.i.d. 400 mg/m^2 × 3, n = 6, G3)
significantly increasing: Change of PAI-1 at day 28 compared to baseline (PAI-1; PD patients (13 pts.), Wilcoxon signed rank-sum test)
≤ 400 mg/m^2: Recommended dosage ([2]; b.i.d.) | Recommended dosage ([2]; t.i.d.)
2: Number of patients with drug-related Anorexia [2, 3] | Number of patients with drug-related Abdominal pain [2, 4] | Number of patients with drug-related Anorexia [2, 5] | Number of patients with drug-related Blood albumin decreased [2, 5] | Number of patients with drug-related Nauseous [2, 5] | Number of patients with drug-related Vomiting [2, 5] | Number of patients with drug-related Abdominal pain [2, 6] | Number of patients with drug-related Blood albumin decreased [2, 6] | Number of patients with drug-related Headache [2, 6] | Number of patients with drug-related γ-glutamyltransferase increased [2, 6] | Number of patients with drug-related Anorexia [2, 8] | Number of patients with drug-related Vomiting [2, 8] | Number of patients with drug-related Blood albumin decreased [2, 9] | Number of patients with drug-related Alkaline phosphatase increased [2, 10] | Number of patients with drug-related Anorexia [2, 10] | Number of patients with drug-related Face edema [2, 10] | Number of patients with drug-related Abdominal pain [2, 11] | Number of patients with drug-related Abdominal pain upper [2, 11] | Number of patients with drug-related Alkaline phosphatase increased [2, 12] | Number of patients with drug-related Headache [2, 12] | Number of patients with drug-related γ-glutamyltransferase increased [2, 12] | Number of patients with drug-related Abdominal pain [2, 13] | Number of patients with drug-related Back pain [2, 13] | Number of patients with drug-related Blood albumin decreased [2, 13]
